Source: ChEMBL document CHEMBL1122545, “N2-(4-Substituted-2,6-dichlorophenyl)-N1,N1-dimethylformamidines as antihypertensive and diuretic agents” (J Med Chem, 1984)
Several values for one entry are separate records, joined by “and”; a condition that tells them apart may be missing. Equal entries are not always repeated.

Key:
[1] = Diuretic activity was determined expressed as Na+(sodium) excreted in milli equivalents was reported for a duration of 5 hours after administration of a dose of 25 mg/Kg; format: ADME, Urine; details: in vivo
In short: (§1)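 Male SH rats (Okamoto strain), 16 weeks old, dosed orally by gavage with compound dispersed in 3% starch in normal saline at 2 mL/kg. Oral normal saline load, then individual metabolism cages; 0-5 h urine collected, Na+ and K+ measured by flame photometry. Rats redosed at 24 h without the saline load. MABP and HR taken by femoral arterial puncture under local anesthetic 4 h after the second dose.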

[2] = Diuretic activity was determined expressed as volume of urine excreted in mL was reported at a dose of 10 mg/Kg; format: ADME; details: in vivo; in short: as §1
[3] = Diuretic activity was determined expressed as volume of urine excreted in mL was reported at a dose of 25 mg/Kg; format: ADME; details: in vivo; in short: as §1
[4] = tested on: Rattus norvegicus; experiment: Diuretic activity was determined in SH rats expressed as K(+) (potassium) excreted in milli equivalents was reported for a duration of 5 hours after administration of a dose of 10 mg/Kg.; format: ADME, organism-based, Urine; details: in vivo; in short: as §1
[5] = tested on: Rattus norvegicus; experiment: Diuretic activity was determined in SH rats expressed as K(+) (potassium) excreted in milli equivalents was reported for a duration of 5 hours after administration of a dose of 25 mg/Kg.; format: ADME, organism-based, Urine; details: in vivo; in short: as §1
[6] = Diuretic activity was determined expressed as Na+(sodium) excreted in milli equivalents was reported for a duration of 5 hours after administration of a dose of 10 mg/Kg; format: ADME, Urine; details: in vivo; in short: as §1
[7] = tested on: Rattus norvegicus; experiment: Antihypertensive activity determined as heart rate in SH rats, was reported at a dose of 10 mg/Kg; format: functional; in short: as §1
[8] = tested on: Rattus norvegicus; experiment: Antihypertensive activity determined as heart rate in SH rats, was reported at a dose of 25 mg/Kg; format: functional; in short: as §1
[9] = tested on: Rattus norvegicus; experiment: Antihypertensive activity in SH rats, and mean arterial blood pressure was reported at a dose of 10 mg/Kg; format: functional, Artery; in short: as §1
[10] = tested on: Rattus norvegicus; experiment: Antihypertensive activity in SH rats, and mean arterial blood pressure was reported at a dose of 25 mg/Kg; format: functional, Artery; in short: as §1
[11] = tested on: Rattus norvegicus; experiment: […] activity expressed as K(+) (potassium) excreted in milli equivalents was reported for a duration of 5 hours after administration of a dose of 100 mg/Kg.; format: ADME, organism-based, Urine; details: in vivo; in short: as §1
[12] = tested on: Rattus norvegicus; experiment: […] activity expressed as Na+(sodium) excreted in milli equivalents was reported for a duration of 5 hours after administration of a dose of 100 mg/Kg; format: ADME, organism-based, Urine; details: in vivo; in short: as §1
[13] = tested on: Rattus norvegicus; experiment: Diuretic activity was determined expressed as volume of urine excreted in mL was reported at a dose of 100 mg/Kg; format: ADME, organism-based; details: in vivo; in short: as §1
[14] = tested on: Canis familiaris; experiment: Antihypertensive activity in renal hypertensive dogs and fall in heart rate(HR) was reported at a time duration of 3 hour after peroral administration of 0.1 mg/kg; format: functional, Canis lupus familiaris; details: route oral
In short: (§2)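 Chronic phase two kidney-one clip Goldblatt renal hypertensive dogs from a standing colony, habituated to the procedure, dosed orally. Arterial blood pressure and heart rate taken by arterial puncture before dosing and repeated at 1, 3 and 5 h after dosing over a 6-h postdosing interval. Maximal falls in MABP and HR recorded.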

[15] = tested on: Canis familiaris; experiment: Antihypertensive activity in renal hypertensive dogs and fall in heart rate(HR) was reported at a time duration of 3 hour after peroral administration of 0.2 mg/Kg.; format: functional, Canis lupus familiaris; in short: as §2
[16] = tested on: Canis familiaris; experiment: Antihypertensive activity in renal hypertensive dogs and fall in heart rate(HR) was reported at a time duration of 3 hour after peroral administration of 0.3 mg/Kg.; format: functional, Canis lupus familiaris; in short: as §2
[17] = tested on: Canis familiaris; experiment: Antihypertensive activity in renal hypertensive dogs and fall in heart rate(HR) was reported at a time duration of 3 hour after peroral administration of 1.0 mg/Kg.; format: functional, Canis lupus familiaris; in short: as §2
[18] = tested on: Canis familiaris; experiment: Antihypertensive activity in renal hypertensive dogs and fall in heart rate(HR) was reported at a time duration of 5 hour after peroral administration of 0.1 mg/Kg; format: functional, Canis lupus familiaris; in short: as §2
[19] = tested on: Canis familiaris; experiment: Antihypertensive activity in renal hypertensive dogs and fall in heart rate(HR) was reported at a time duration of 5 hour after peroral administration of 0.2 mg/Kg.; format: functional, Canis lupus familiaris; in short: as §2
[20] = tested on: Canis familiaris; experiment: Antihypertensive activity in renal hypertensive dogs and fall in heart rate(HR) was reported at a time duration of 5 hour after peroral administration of 0.3 mg/Kg.; format: functional, Canis lupus familiaris; in short: as §2
[21] = tested on: Canis familiaris; experiment: Antihypertensive activity in renal hypertensive dogs and fall in heart rate(HR) was reported at a time duration of 5 hour after peroral administration of 1.0 mg/Kg.; format: functional, Canis lupus familiaris; in short: as §2
[22] = tested on: Canis familiaris; experiment: Antihypertensive activity in renal hypertensive dogs and maximal fall in mean arterial blood pressure (MABP) was reported at a time duration of 1 hour after peroral administration of 0.2 mg/Kg.; format: functional, Canis lupus familiaris, Artery; in short: as §2
[23] = tested on: Canis familiaris; experiment: Antihypertensive activity in renal hypertensive dogs and maximal fall in mean arterial blood pressure (MABP) was reported at a time duration of 1 hour after peroral administration of 0.3 mg/Kg.; format: functional, Canis lupus familiaris, Artery; in short: as §2
[24] = tested on: Canis familiaris; experiment: Antihypertensive activity in renal hypertensive dogs and maximal fall in mean arterial blood pressure (MABP) was reported at a time duration of 1 hour after peroral administration of 1.0 mg/Kg.; format: functional, Canis lupus familiaris, Artery; in short: as §2
[25] = tested on: Canis familiaris; experiment: Antihypertensive activity in renal hypertensive dogs and maximal fall in mean arterial blood pressure (MABP) was reported at a time duration of 3 hour after peroral administration of 0.1 mg/Kg; format: functional, Canis lupus familiaris, Artery; in short: as §2
[26] = tested on: Canis familiaris; experiment: Antihypertensive activity in renal hypertensive dogs and maximal fall in mean arterial blood pressure (MABP) was reported at a time duration of 3 hour after peroral administration of 0.2 mg/Kg.; format: functional, Canis lupus familiaris, Artery; in short: as §2
[27] = tested on: Canis familiaris; experiment: Antihypertensive activity in renal hypertensive dogs and maximal fall in mean arterial blood pressure (MABP) was reported at a time duration of 3 hour after peroral administration of 0.3 mg/Kg.; format: functional, Canis lupus familiaris, Artery; in short: as §2
[28] = tested on: Canis familiaris; experiment: Antihypertensive activity in renal hypertensive dogs and maximal fall in mean arterial blood pressure (MABP) was reported at a time duration of 5 hour after peroral administration of 0.2 mg/Kg.; format: functional, Canis lupus familiaris, Artery; in short: as §2
[29] = tested on: Canis familiaris; experiment: Antihypertensive activity in renal hypertensive dogs and maximal fall in mean arterial blood pressure (MABP) was reported at a time duration of 5 hour after peroral administration of 0.3 mg/Kg; format: functional, Canis lupus familiaris, Artery
In short: (§3)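 Chronic-phase two kidney-one clip Goldblatt renal hypertensive dogs from a standing colony, habituated to the procedure. Mean arterial pressure and heart rate taken by direct arterial puncture before dosing and again 1, 3 and 5 h after oral dosing; maximal fall recorded over the 6-h postdosing interval.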

[30] = tested on: Canis familiaris; experiment: Antihypertensive activity in renal hypertensive dogs and maximal fall in mean arterial blood pressure (MABP) was reported at a time duration of 5 hour after peroral administration of 1.0 mg/Kg.; format: functional, Canis lupus familiaris, Artery; in short: as §3
[31] = tested on: Canis familiaris; experiment: Antihypertensive activity in renal hypertensive dogs and fall in heart rate(HR) was reported at a time duration of 0 hour after peroral administration of 0.1 mg/Kg.; format: functional, Canis lupus familiaris; in short: as §2
[32] = tested on: Canis familiaris; experiment: Antihypertensive activity in renal hypertensive dogs and fall in heart rate(HR) was reported at a time duration of 0 hour after peroral administration of 0.2 mg/Kg.; format: functional, Canis lupus familiaris; in short: as §2
[33] = tested on: Canis familiaris; experiment: Antihypertensive activity in renal hypertensive dogs and fall in heart rate(HR) was reported at a time duration of 0 hour after peroral administration of 1.0 mg/Kg.; format: functional, Canis lupus familiaris; in short: as §2
[34] = tested on: Canis familiaris; experiment: Antihypertensive activity in renal hypertensive dogs and fall in heart rate(HR) was reported at a time duration of 1 hour after peroral administration of 0.1 mg/kg.; format: functional, Canis lupus familiaris; details: route oral; in short: as §2
[35] = tested on: Canis familiaris; experiment: Antihypertensive activity in renal hypertensive dogs and fall in heart rate(HR) was reported at a time duration of 1 hour after peroral administration of 0.2 mg/kg.; format: functional, Canis lupus familiaris; details: route oral; in short: as §2
[36] = tested on: Canis familiaris; experiment: Antihypertensive activity in renal hypertensive dogs and fall in heart rate(HR) was reported at a time duration of 1 hour after peroral administration of 0.3 mg/Kg.; format: functional, Canis lupus familiaris; in short: as §2
[37] = tested on: Canis familiaris; experiment: Antihypertensive activity in renal hypertensive dogs and fall in heart rate(HR) was reported at a time duration of 1 hour after peroral administration of 1.0 mg/Kg.; format: functional, Canis lupus familiaris; in short: as §2
[38] = tested on: Canis familiaris; experiment: Antihypertensive activity in renal hypertensive dogs and maximal fall in mean arterial blood pressure (MABP) was reported at a time duration of 0 hour after peroral administration of 0.1 mg/Kg; format: functional, Canis lupus familiaris, Artery; in short: as §2
[39] = tested on: Canis familiaris; experiment: Antihypertensive activity in renal hypertensive dogs and maximal fall in mean arterial blood pressure (MABP) was reported at a time duration of 0 hour after peroral administration of 0.2 mg/Kg.; format: functional, Canis lupus familiaris, Artery; in short: as §2
[40] = tested on: Canis familiaris; experiment: Antihypertensive activity in renal hypertensive dogs and maximal fall in mean arterial blood pressure (MABP) was reported at a time duration of 0 hour after peroral administration of 0.3 mg/Kg.; format: functional, Canis lupus familiaris, Artery; in short: as §2
[41] = tested on: Canis familiaris; experiment: Antihypertensive activity in renal hypertensive dogs and maximal fall in mean arterial blood pressure (MABP) was reported at a time duration of 0 hour after peroral administration of 1.0 mg/Kg.; format: functional, Canis lupus familiaris, Artery; in short: as §2
[42] = tested on: Canis familiaris; experiment: Antihypertensive activity in renal hypertensive dogs and maximal fall in mean arterial blood pressure (MABP) was reported at a time duration of 1 hour after peroral administration of 0.1 mg/Kg.; format: functional, Canis lupus familiaris, Artery; in short: as §2
[43] = tested on: Rattus norvegicus; experiment: Antihypertensive activity determined as heart rate in SH rats, was reported at a dose of 100 mg/Kg; format: functional; in short: as §1
[44] = tested on: Rattus norvegicus; experiment: Antihypertensive activity in SH rats, and mean arterial blood pressure was reported at a dose of 100 mg/Kg; format: functional, Artery; in short: as §1
[45] = tested on: Canis familiaris; experiment: Antihypertensive activity in renal hypertensive dogs and fall in heart rate(HR) was reported at a time duration of 0 hour after peroral administration of 0.3 mg/kg.; format: functional, Canis lupus familiaris; details: route oral; in short: as §2
[46] = tested on: Canis familiaris; experiment: Antihypertensive activity in renal hypertensive dogs and maximal fall in mean arterial blood pressure (MABP) was reported at a time duration of 3 hour after peroral administration of 1.0 mg/Kg.

COc1cc(N(C)C)ccc1CNc1cc(Cl)c(/N=C/N(C)C)c(Cl)c1
Diuretic activity [1]: 2.16 m equiv | Diuretic activity [2]: 14.8 mL | Diuretic activity [3]: 22.5 mL | Diuretic activity [4]: 0.48 m equiv | Diuretic activity [5]: 0.75 m equiv | Diuretic activity [6]: 1.29 m equiv | HR [7]: 450 beats min-1 | HR [8]: 270 beats min-1 | MABP [9]: 132 mmHg | MABP [10]: 114 mmHg

CN(C)/C=N/c1c(Cl)cc(NCc2ccc(N(C)C)cc2Cl)cc1Cl
Diuretic activity [11]: 0.47 m equiv | Diuretic activity [12]: 1.89 m equiv | Diuretic activity [13]: 22.3 mL | HR [14]: 96 bpm | HR [15]: 58 bpm | HR [16]: 63 bpm | HR [17]: 47 bpm | HR [18]: 113 bpm | HR [19]: 65 bpm | HR [20]: 60 bpm | HR [21]: 66 bpm | MABP [22]: 123 mmHg | MABP [23]: 111 mmHg | MABP [24]: 108 mmHg | MABP [25]: 135 mmHg and 144 mmHg | MABP [26]: 129 mmHg | MABP [27]: 128 mmHg | MABP [28]: 147 mmHg | MABP [29]: 132 mmHg | MABP [30]: 128 mmHg | HR [31]: 120 bpm | HR [32]: 79 bpm | HR [33]: 110 bpm | HR [34]: 100 bpm | HR [35]: 56 bpm | HR [36]: 60 bpm | HR [37]: 60 bpm | MABP [38]: 146 mmHg | MABP [39]: 152 mmHg | MABP [40]: 148 mmHg | MABP [41]: 140 mmHg | MABP [42]: 126 mmHg | HR [43]: 310 beats min-1 | MABP [44]: 116 mmHg | HR [45]: 94 bpm | MABP [46]: 114 mmHg
